Converted amounts (≈) assume the structure as drawn.
Assays:
[1] = WHO-TDR: Cytotoxicity; assay type: toxicity, cell-based; settings: human, MRC5 cells
Onchocerca lienalis = assay: (§1) WHO-TDR: Onchocerciasis; assay type: functional; set-up: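 at 12.5 µM on microfilariae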
Summary of the method: (§2)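 Following previously published standard procedures, with reference drugs as positive controls, a diverse Life Chemicals library was tested on whole Onchocerca ochengi or Onchocerca lienalis microfilariae. The library held 10,000 compounds filtered for drug-likeness and reactive groups. Activity is recorded both as percent inhibition and as IC50.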

Leishmania infantum = assay: WHO-TDR: Leishmaniasis; assay type: functional, organism-based, Mus musculus; settings: Macrophage
Summary of the method: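 Following previously published standard procedures, a whole-organism screen was run on Leishmania infantum MHOM/MA(BE)/67 amastigotes within murine peritoneal macrophages, with a reference drug as positive control. The 10,000 compounds tested formed a diverse Life Chemicals library filtered for drug-likeness and reactive groups. Potency against the parasite is reported as IC50.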

Plasmodium falciparum K1 = assay: WHO-TDR: Malaria; assay type: functional, organism-based, Homo sapiens; settings: Erythrocyte
Summary of the method: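 Following previously published standard procedures, with a reference drug serving as positive control, compounds were tested on the Plasmodium falciparum K1 strain inside human red blood cells. The 10,000-compound diverse set came from Life Chemicals after filtering for drug-likeness and reactive groups. Potency against the parasite appears as IC50.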

[2] = tested on: Trypanosoma brucei brucei; assay: WHO-TDR: Human African Trypanosomiasis (HAT); assay type: functional, organism-based; settings: Squib-427
Summary of the method: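 Bloodstream forms of the Trypanosoma brucei Squib 427 strain were tested in a whole-organism screen with a diverse library from Life Chemicals of 10,000 compounds. Before screening, the library was filtered for drug-likeness and for reactive groups. The assay used previously published standard procedures and included reference drugs as positive controls. Potency against the parasite is expressed as IC50.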

Trypanosoma cruzi = assay: WHO-TDR: Chagas disease; assay type: functional, organism-based, Homo sapiens; settings: MRC5
Summary of the method: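 A diverse library of 10,000 compounds from Life Chemicals, filtered for drug-likeness and reactive groups, was screened against intracellular amastigotes of Trypanosoma cruzi Tulahuen CL2 beta-galactosidase strain. The parasites were grown in MRC-5SV2 human lung fibroblast host cells, and a reference drug served as positive control under previously published standard procedures. Antiparasitic potency is given as IC50.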

Schistosoma mansoni = assay: WHO-TDR: Schistosomiasis; assay type: functional; set-up: concentration or dose not given beside the values
Summary of the method: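 Activity appears as percent inhibition and as IC50. The underlying screen tested a diverse library of 10,000 compounds, supplied by Life Chemicals, on whole larval and/or adult worms of the Puerto Rican strain of Schistosoma mansoni.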

Onchocerca ochengi = assay: as §1; assay type: functional; set-up: concentration or dose not given beside the values; summary of the method: as §2;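 further: at 12.5 µM on microfilariae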
Brugia malayi = assay: WHO-TDR: Lymphatic Filariasis; assay type: functional; set-up: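 tested at 10 µM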
Summary of the method: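 Following previously published standard procedures, compounds were tested on whole Brugia malayi microfilariae, with reference drugs as positive controls. They came from a diverse Life Chemicals collection of 10,000 compounds filtered for drug-likeness and reactive groups. Results appear as percent inhibition and as IC50.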

IC50 (Leishmania infantum) [µg/mL] | IC50 (Plasmodium falciparum K1) [µg/mL] | IC50 [2] [µg/mL] | SMILES | IC50 [1] [µg/mL] | % Inhibition (Onchocerca lienalis) [%] | IC50 (Trypanosoma cruzi) [µg/mL] | % Inhibition (Schistosoma mansoni) [%] | % Inhibition (Onchocerca ochengi) [%] | % Inhibition (Brugia malayi) [%]
> 15 | > 15 | > 15 | C=CCn1/c(=N/C(=O)c2ccccc2I)sc2cc(S(C)(=O)=O)ccc21 | > 15 | 20 | > 15 | 100 |  | 
> 14.9 | > 14.9 | > 14.9 | CCOC(=O)Cn1/c(=N/C(=O)c2ccccc2Br)sc2cc(S(C)(=O)=O)ccc21 | > 14.9 | 0 | > 14.9 | 100 |  | 
> 10.2 | > 10.2 | > 10.2 | CCn1/c(=N\C(=O)c2ccc(C(C)=O)cc2)sc2cc(C)ccc21 | > 10.2 | 80 | 0.321 (≈ 0.948 µM) | 0 |  | 
> 9.55 | > 9.55 | > 9.55 | N#Cc1ccsc1NC(=O)C(c1ccccc1)c1ccccc1 | > 9.55 | 0 | > 9.55 | 100 |  | 
3.03 (≈ 9.71 µM) | 2.22 (≈ 7.11 µM) | 2.66 (≈ 8.52 µM) | CN(C(=O)CN1CC(=O)Oc2ccccc21)c1ccc(O)cc1 | 2.96 (≈ 9.49 µM) | 20 | 0.548 (≈ 1.75 µM) | 0 |  | 
> 11 | > 11 | > 11 | CCOc1ccc(C(=O)Nc2nc3c(Cl)ccc(Cl)c3s2)cc1 | > 11 | 33.34 | > 11 | 100 |  | 
> 10.4 | > 10.4 | > 10.4 | Cc1c(Cl)ccc2sc(NC(=O)c3ccc(N(C)C)cc3)nc12 | > 10.4 | 50 | > 10.4 | 0 |  | 
0.413 (≈ 0.971 µM) | > 11.4 | > 11.4 | C#CCn1/c(=N/C(=O)CN2C(=O)c3ccccc3C2=O)sc2c3ccccc3ccc21 | > 11.4 | 13.3 | > 11.4 | 0 |  | 
0.304 (≈ 0.654 µM) | 9.4 (≈ 20.2 µM) | > 9.4 | CCOC(=O)Cn1/c(=N/C(=O)c2ccc(N3C(=O)CCC3=O)cc2)sc2c(C)cc(C)cc21 | > 9.4 | 13.3 | > 9.4 | 0 |  | 
4.06 (≈ 9.62 µM) | 0.126 (≈ 0.297 µM) | 3.87 (≈ 9.15 µM) | O=C(CCS(=O)(=O)c1ccccc1)Nc1nc(-c2cccc3ccccc23)cs1 | 1.67 (≈ 3.96 µM) | 6.7 | 0.657 (≈ 1.55 µM) | 0 |  | 
4.87 (≈ 9.71 µM) | > 9.73 | 0.487 (≈ 0.971 µM) | CN(CC1CCCO1)S(=O)(=O)c1ccc(C(=O)Nc2nc3c(s2)CSc2ccccc2-3)cc1 (stereo unspecified) | 3 (≈ 5.99 µM) | 13.3 | 0.521 (≈ 1.04 µM) | 41.7 |  | 
> 7 | > 7 | 0.312 (≈ 0.971 µM) | CC(C)c1ccc2nc(NC(=O)c3ccc(C#N)cc3)sc2c1 | > 7 | 0 | > 7 | 0 |  | 
> 9.82 | 4.26 (≈ 8.71 µM) | 3.69 (≈ 7.54 µM) | CN(CC1CCCO1)S(=O)(=O)c1ccc(C(=O)Nc2nc3cc4c(cc3s2)OCCO4)cc1 (stereo unspecified) | > 9.82 | 20 | 5.16 (≈ 10.5 µM) | 100 |  | 
> 11.5 | > 11.5 | > 11.5 | O=C(NCCNc1ccc(Nc2ccncc2)nn1)Nc1ccc(Cl)cc1 | > 11.5 |  | > 11.5 | 0 | 100 | 0
> 13.2 | 9.79 (≈ 22.3 µM) | > 13.2 | O=S(=O)(NCCNc1ccc(Nc2ccncc2)nn1)c1cc(Cl)ccc1Cl | > 13.2 |  | > 13.2 | 0 | 100 | 0
0.317 (≈ 0.971 µM) | > 9.79 | > 9.79 | CCCC(=O)N1CCN(c2ccc(Nc3ccncc3)nn2)CC1 | > 9.79 |  | > 9.79 | 0 | 0 | 0
> 11.8 | 0.24 (≈ 0.612 µM) | > 11.8 | COc1cccc(NC(=O)CSc2nc(-c3ccccc3Cl)ns2)c1 | > 11.8 | 6.7 | > 11.8 |  |  | 

Reference: ChEMBL document CHEMBL2093137, “WHO-TDR NTD Screening”
